≈ marks a conversion by molar mass, not a printed value.
Tests used:
Assay type in all cases: functional
[1] = system: Escherichia coli; experiment: Antibacterial activity against Escherichia coli at after 18 to 22 hrs by broth microdilution method
How it was run: (§1)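 Broth microdilution per NCCLS in Mueller-Hinton II broth; isolates subcultured for purity. Compounds dissolved in DMSO, serial dilutions 256 to 0.5 µg/mL; inoculum 10^5/mL. Controls: organism without compound, medium only. Incubation 18 to 22 h at 35 °C. MIC is the lowest concentration giving complete growth inhibition, read by unaided eye.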

[2] = system: Staphylococcus warneri; experiment: Antibacterial activity against Staphylococcus warneri after 18 to 22 hrs by broth microdilution method; how it was run: as §1
[3] = system: Pichia kudriavzevii; experiment: Antifungal activity against Candida krusei clinical isolate after 24 hrs by sabouraud dextrose broth based microdilution method
How it was run: (§2)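 Clinical isolates identified by conventional methods and subcultured for purity. Broth microdilution per NCCLS in Sabouraud dextrose broth; compounds dissolved in DMSO and serially diluted; inoculum 10^3/mL. Controls: fungi without compound, medium only. Incubated 24 h at 37 °C. MIC is the lowest concentration with complete growth inhibition by unaided eye. Values are geometric means over isolates per species.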

[4] = system: Enterococcus faecalis; experiment: Antibacterial activity against […] faecalis after 18 to 22 hrs by broth microdilution method; how it was run: as §1
[5] = system: Enterobacter sp.; experiment: Antibacterial activity against Enterobacter sp. after 18 to 22 hrs by broth microdilution method; how it was run: as §1
[6] = system: Candida albicans; experiment: Antifungal activity against Candida albicans clinical isolate after 24 hrs by sabouraud dextrose broth based microdilution method; how it was run: as §2
[7] = system: Staphylococcus haemolyticus; experiment: Antibacterial activity against Staphylococcus haemolyticus after 18 to 22 hrs by broth microdilution method; how it was run: as §1
[8] = system: Candida tropicalis; experiment: Antifungal activity against Candida tropicalis clinical isolate after 24 hrs by sabouraud dextrose broth based microdilution method; how it was run: as §2
[9] = system: Nakaseomyces glabratus; experiment: Antifungal activity against Candida glabrata clinical isolate after 24 hrs by sabouraud dextrose broth based microdilution method; how it was run: as §2
[10] = system: Klebsiella oxytoca; experiment: Antibacterial activity against Klebsiella oxytoca after 18 to 22 hrs by broth microdilution method; how it was run: as §1
[11] = system: Staphylococcus aureus; experiment: Antibacterial activity against Staphylococcus aureus after 18 to 22 hrs by broth microdilution method; how it was run: as §1
[12] = system: [Candida] sake; experiment: Antifungal activity against Candida sake clinical isolate after 24 hrs by sabouraud dextrose broth based microdilution method; conditions: Fermentozyma sake; how it was run: as §2
[13] = system: Proteus mirabilis; experiment: Antibacterial activity against Proteus mirabilis after 18 to 22 hrs by broth microdilution method; how it was run: as §1
[14] = system: Candida parapsilosis; experiment: Antifungal activity against Candida parapsilosis clinical isolate after 24 hrs by sabouraud dextrose broth based microdilution method; conditions: Lodderomyces parapsilosis; how it was run: as §2

SMILES	MIC [1] [µg/mL]	MIC [2] [µg/mL]	MIC [3] [µg/mL]	MIC [4] [µg/mL]	MIC [5] [µg/mL]	MIC [6] [µg/mL]	MIC [7] [µg/mL]	MIC [8] [µg/mL]	MIC [9] [µg/mL]	MIC [10] [µg/mL]	MIC [11] [µg/mL]	MIC [12] [µg/mL]	MIC [13] [µg/mL]	MIC [14] [µg/mL]
CCC(CC)=N/N=C1\SCC(=O)N1CN1C(=O)c2ccccc2C1=O	> 256	> 256	8 (≈ 22.3 µM)	> 256	> 256	2 (≈ 5.58 µM)	> 256	8 (≈ 22.3 µM)	8 (≈ 22.3 µM)	> 256	> 256	8 (≈ 22.3 µM)	> 256	8 (≈ 22.3 µM)
CCC/C(C)=N/N=C1\SCC(=O)N1Cc1ccc([N+](=O)[O-])cc1	> 256	> 256	16 (≈ 47.8 µM)	> 256	> 256	2 (≈ 5.98 µM)	> 256	64 (≈ 191 µM)	2 (≈ 5.98 µM)	> 256	> 256	8 (≈ 23.9 µM)	> 256	16 (≈ 47.8 µM)
Clc1ccc(COC(Cn2ccnc2)c2ccc(Cl)cc2Cl)c(Cl)c1 (configuration not stated) [MICONAZOLE]	–	–	4 (≈ 9.61 µM)	–	–	2 (≈ 4.81 µM)	–	2 (≈ 4.81 µM)	4 (≈ 9.61 µM)	–	–	2 (≈ 4.81 µM)	–	4 (≈ 9.61 µM)
C/C(=N\N=C1/SCC(=O)N1CN1C(=O)c2ccccc2C1=O)c1ccccc1	> 256	> 256	8 (≈ 20.4 µM)	> 256	> 256	2 (≈ 5.1 µM)	> 256	8 (≈ 20.4 µM)	8 (≈ 20.4 µM)	> 256	> 256	8 (≈ 20.4 µM)	> 256	8 (≈ 20.4 µM)
CCCCCC/C(C)=N/N=C1\SCC(=O)N1Cc1cccc2ccccc12	> 256	> 256	8 (≈ 21 µM)	> 256	> 256	2 (≈ 5.24 µM)	> 256	8 (≈ 21 µM)	2 (≈ 5.24 µM)	> 256	> 256	16 (≈ 41.9 µM)	> 256	16 (≈ 41.9 µM)
CCCC/C(CC)=N/N=C1\SCC(=O)N1CN1C(=O)c2ccccc2C1=O	> 256	> 256	32 (≈ 82.8 µM)	> 256	> 256	4 (≈ 10.3 µM)	> 256	2 (≈ 5.17 µM)	16 (≈ 41.4 µM)	> 256	> 256	2 (≈ 5.17 µM)	> 256	8 (≈ 20.7 µM)
CCC/C(C)=N/N=C1\SCC(=O)N1Cc1cccc2ccccc12	> 256	> 256	2 (≈ 5.89 µM)	> 256	> 256	2 (≈ 5.89 µM)	> 256	64 (≈ 189 µM)	2 (≈ 5.89 µM)	> 256	> 256	16 (≈ 47.1 µM)	> 256	2 (≈ 5.89 µM)
O=C1c2ccccc2C(=O)N1CN1C(=O)CS/C1=N\N=C1CCCCCC1	> 256	> 256	16 (≈ 41.6 µM)	> 256	> 256	4 (≈ 10.4 µM)	> 256	32 (≈ 83.2 µM)	16 (≈ 41.6 µM)	> 256	> 256	16 (≈ 41.6 µM)	> 256	4 (≈ 10.4 µM)
O=C1c2ccccc2C(=O)N1CN1C(=O)CS/C1=N\N=C\c1ccc2c(c1)OCO2	> 256	> 256	32 (≈ 75.8 µM)	> 256	> 256	8 (≈ 18.9 µM)	> 256	8 (≈ 18.9 µM)	8 (≈ 18.9 µM)	> 256	> 256	128 (≈ 303 µM)	> 256	128 (≈ 303 µM)
O=C1c2ccccc2C(=O)N1CN1C(=O)CS/C1=N\N=C1CCCC1	> 256	> 256	16 (≈ 44.9 µM)	> 256	> 256	2 (≈ 5.61 µM)	> 256	8 (≈ 22.4 µM)	16 (≈ 44.9 µM)	> 256	> 256	256 (≈ 718 µM)	> 256	64 (≈ 180 µM)
C=CCC/C(C)=N/N=C1\SCC(=O)N1CN1C(=O)c2ccccc2C1=O	> 256	> 256	32 (≈ 86.4 µM)	> 256	> 256	4 (≈ 10.8 µM)	> 256	4 (≈ 10.8 µM)	32 (≈ 86.4 µM)	> 256	> 256	8 (≈ 21.6 µM)	> 256	128 (≈ 346 µM)
CCCCCC/C(C)=N/N=C1\SCC(=O)N1CN1C(=O)c2ccccc2C1=O	> 256	> 256	8 (≈ 20 µM)	> 256	> 256	2 (≈ 4.99 µM)	> 256	16 (≈ 39.9 µM)	16 (≈ 39.9 µM)	> 256	> 256	16 (≈ 39.9 µM)	> 256	16 (≈ 39.9 µM)
CC1CCC(=N/N=C2\SCC(=O)N2Cc2ccc([N+](=O)[O-])cc2)CC1 (configuration not stated)	> 256	> 256	8 (≈ 22.2 µM)	> 256	> 256	32 (≈ 88.8 µM)	> 256	32 (≈ 88.8 µM)	16 (≈ 44.4 µM)	> 256	> 256	4 (≈ 11.1 µM)	> 256	8 (≈ 22.2 µM)
CC1CCC(=N/N=C2\SCC(=O)N2CN2C(=O)c3ccccc3C2=O)CC1 (configuration not stated)	> 256	> 256	8 (≈ 20.8 µM)	> 256	> 256	2 (≈ 5.2 µM)	> 256	8 (≈ 20.8 µM)	32 (≈ 83.2 µM)	> 256	> 256	4 (≈ 10.4 µM)	> 256	8 (≈ 20.8 µM)
C/C(=N\N=C1/SCC(=O)N1Cc1cccc2ccccc12)c1ccccn1	> 256	> 256	2 (≈ 5.34 µM)	> 256	> 256	2 (≈ 5.34 µM)	> 256	2 (≈ 5.34 µM)	2 (≈ 5.34 µM)	> 256	> 256	2 (≈ 5.34 µM)	> 256	2 (≈ 5.34 µM)
C/C(=N\N=C1/SCC(=O)N1CN1C(=O)c2ccccc2C1=O)c1ccccn1	> 256	> 256	32 (≈ 81.3 µM)	> 256	> 256	2 (≈ 5.08 µM)	> 256	2 (≈ 5.08 µM)	32 (≈ 81.3 µM)	> 256	> 256	4 (≈ 10.2 µM)	> 256	4 (≈ 10.2 µM)
C=CCC/C(C)=N/N=C1\SCC(=O)N1Cc1ccc([N+](=O)[O-])cc1	> 256	> 256	32 (≈ 92.4 µM)	> 256	> 256	4 (≈ 11.5 µM)	> 256	8 (≈ 23.1 µM)	8 (≈ 23.1 µM)	> 256	> 256	8 (≈ 23.1 µM)	> 256	32 (≈ 92.4 µM)
O=C1CS/C(=N\N=C2CCCCCC2)N1Cc1ccc([N+](=O)[O-])cc1	> 256	> 256	4 (≈ 11.1 µM)	> 256	> 256	128 (≈ 355 µM)	> 256	16 (≈ 44.4 µM)	32 (≈ 88.8 µM)	> 256	> 256	4 (≈ 11.1 µM)	> 256	8 (≈ 22.2 µM)
CC(C)(O/N=C(\C(=O)N[C@@H]1C(=O)N2C(C(=O)[O-])=C(C[n+]3ccccc3)CS[C@H]12)c1csc(N)n1)C(=O)O [CEFTAZIDIME]	4 (≈ 7.32 µM)	4 (≈ 7.32 µM)	–	4 (≈ 7.32 µM)	8 (≈ 14.6 µM)	–	4 (≈ 7.32 µM)	–	–	8 (≈ 14.6 µM)	2 (≈ 3.66 µM)	–	8 (≈ 14.6 µM)	–
OC(Cn1cncn1)(Cn1cncn1)c1ccc(F)cc1F [FLUCONAZOLE]	–	–	2 (≈ 6.53 µM)	–	–	2 (≈ 6.53 µM)	–	2 (≈ 6.53 µM)	2 (≈ 6.53 µM)	–	–	2 (≈ 6.53 µM)	–	2 (≈ 6.53 µM)
Clc1ccc(C(Cn2ccnc2)OCc2ccsc2Cl)c(Cl)c1 (configuration not stated) [TIOCONAZOLE]	–	–	8 (≈ 20.6 µM)	–	–	8 (≈ 20.6 µM)	–	8 (≈ 20.6 µM)	4 (≈ 10.3 µM)	–	–	4 (≈ 10.3 µM)	–	8 (≈ 20.6 µM)
CC(=O)N1CCN(c2ccc(OCC3COC(Cn4ccnc4)(c4ccc(Cl)cc4Cl)O3)cc2)CC1 (configuration not stated) [KETOCONAZOLE]	–	–	4 (≈ 7.53 µM)	–	–	2 (≈ 3.76 µM)	–	2 (≈ 3.76 µM)	2 (≈ 3.76 µM)	–	–	4 (≈ 7.53 µM)	–	2 (≈ 3.76 µM)
C[C@@H]1[C@H](O)[C@@H](C)/C=C/C=C/C=C/C=C/C=C/C=C/C=C/[C@H](O[C@@H]2O[C@H](C)[C@@H](O)[C@H](N)[C@@H]2O)C[C@@H]2O[C@](O)(C[C@@H](O)C[C@@H](O)[C@H](O)CC[C@@H](O)C[C@@H](O)CC(=O)O[C@H]1C)C[C@H](O)[C@H]2C(=O)O [AMPHOTERICIN B]	–	–	4 (≈ 4.33 µM)	–	–	4 (≈ 4.33 µM)	–	2 (≈ 2.16 µM)	4 (≈ 4.33 µM)	–	–	2 (≈ 2.16 µM)	–	2 (≈ 2.16 µM)
Clc1ccccc1C(c1ccccc1)(c1ccccc1)n1ccnc1 [CLOTRIMAZOLE]	–	–	2 (≈ 5.8 µM)	–	–	2 (≈ 5.8 µM)	–	2 (≈ 5.8 µM)	2 (≈ 5.8 µM)	–	–	2 (≈ 5.8 µM)	–	2 (≈ 5.8 µM)

From ChEMBL document CHEMBL3739379, “Anti-Candida activity and cytotoxicity of a large library of new N-substituted-1,3-thiazolidin-4-one derivatives” (Eur J Med Chem, 2016)
